ChEMBL document CHEMBL4118124, “Quinone skeleton as a new class of irreversible inhibitors against Staphylococcus aureus sortase A” (Bioorg Med Chem Lett, 2018)
pIC50, pKi: −log10 of the molar value. Active and inactive are the calls of the source. The calls are words filed in the database; no cut-off is given here.

Assays:
Sortase A [1] = molecular target: T1, Sortase A (Staphylococcus aureus, UniProt Q9S446); test: Inhibition of Staphylococcus aureus SrtA deltaN24 mutant transpeptidation activity using abz-LPATG-dnp as substrate preincubated for 10 mins followed by substrate addition measured every 2 mins for 20 mins by FRET assay
Sortase A [2] = molecular target: T1, Sortase A; test: (§1) Inhibition of Staphylococcus aureus SrtA deltaN24 mutant assessed as decrease in transpeptidation of IsdA (64 to 323 residues) incubated for 1.25 hrs in presence of NH2-Gly3 nucleophile by SDS-PAGE method
Summary of the method: (§2)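 Affinity-purified IsdA64–323, a natural SrtA substrate, incubated with purified SrtA ΔN24 and NH2-Gly3 nucleophile, with or without compound. Sorting-signal cleavage giving the transpeptidation product resolved by SDS-PAGE; inhibition seen as partial or complete loss of product.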

[3] = molecular target: T2, Sortase A (Staphylococcus aureus) (UniProt Q9S446); test: (§3) Irreversible inhibition of Staphylococcus aureus SrtA deltaN24 mutant transpeptidation activity using abz-LPATG-dnp as substrate incubated for 5 to 25 mins by FRET assay
T2 sequence (whole entry): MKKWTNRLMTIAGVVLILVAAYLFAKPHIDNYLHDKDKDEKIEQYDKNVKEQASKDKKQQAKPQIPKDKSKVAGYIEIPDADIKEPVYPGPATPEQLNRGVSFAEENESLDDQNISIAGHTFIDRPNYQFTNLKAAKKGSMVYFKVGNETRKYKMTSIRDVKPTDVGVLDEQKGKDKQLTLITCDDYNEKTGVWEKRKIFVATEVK

Sortase A [4] = molecular target: T1, Sortase A; test: as §3
[5] = molecular target: T2, Sortase A (Staphylococcus aureus); test: Irreversible inhibition of Staphylococcus aureus SrtA deltaN24 mutant transpeptidation activity using abz-LPATG-dnp as substrate assessed as ratio Kinact to Ki incubated for 5 to 25 mins by FRET assay
[6] = molecular target: T2, Sortase A (Staphylococcus aureus); test: Binding affinity to Staphylococcus aureus 15N-labelled SrtA deltaN59 mutant at 1:0 and 1:1 molar ratio of protein and compound by 2D 1H-15N HSQC spectra method
Staphylococcus aureus [7] = test: Antibiofilm activity against Staphylococcus aureus Newman assessed as inhibition of biofilm biomass after 18 hrs by crystal violet staining-based assay; type: functional, organism-based
[8] = molecular target: T2, Sortase A (Staphylococcus aureus); test: Irreversible binding affinity to Staphylococcus aureus SrtA deltaN24 mutant at Cys184 at 10 fold IC50 preincubated with compound for 1 hr followed by protein dilution by ESI-LC-MS/MS method
[9] = molecular target: T2, Sortase A (Staphylococcus aureus); test: Irreversible inhibition of Staphylococcus aureus SrtA deltaN24 mutant transpeptidation activity using […] as substrate assessed as remaining activity at 10 fold IC50 preincubated for 1 hr followed by protein dilution and subsequent substrate addition measured every 2 mins for 20 mins by FRET assay relative to control
[10] = molecular target: T2, Sortase A (Staphylococcus aureus); test: Binding affinity to Staphylococcus aureus 15N-labelled SrtA deltaN59 C184A mutant at 1:0, 1:1, 1:2, 1:5 and 1:10 molar ratio of protein and compound by 2D 1H-15N HSQC spectra method
Staphylococcus aureus [11] = test: Growth inhibition of Staphylococcus aureus Newman at 150 uM incubated for 12 hrs measured every hour by spectrophotometry; type: organism-based; conditions: in vivo
[12] = molecular target: T2, Sortase A (Staphylococcus aureus); test: Irreversible binding affinity to Staphylococcus aureus SrtA deltaN24 mutant at 10 fold IC50 preincubated with compound for 1 hr followed by protein dilution by ESI-LC/MS method
[13] = molecular target: T2, Sortase A (Staphylococcus aureus); test: Inhibition of Staphylococcus aureus Newman SrtA assessed as decrease in SpA display by FITC-IgG-based fluorescence assay; conditions: Staphylococcus aureus subsp. aureus str. Newman
[14] = molecular target: T2, Sortase A (Staphylococcus aureus); test: Inhibition of Staphylococcus aureus Newman SrtA assessed as decrease in SpA display by SDS/PAGE immunoblotting assay; conditions: Staphylococcus aureus subsp. aureus str. Newman
Staphylococcus aureus [15] = test: Growth inhibition of Staphylococcus aureus Newman at 50 uM measured every hour; type: organism-based; conditions: in vivo
[16] = molecular target: T2, Sortase A (Staphylococcus aureus); test: as §1; summary of the method: as §2

Row | Compound | pIC50 (Sortase A [1]) | pIC50 (Sortase A [2]) | Kinact [3] [min⁻¹] | pKi (Sortase A [4]) | Ratio [5] [µM⁻¹ min⁻¹] | Activity [6] | inhibition (Staphylococcus aureus [7]) | Activity [8] | Activity [9] [%] | Activity [10] | growth inhibition (GI) (Staphylococcus aureus [11]) | Activity [12] | inhibition [13] | inhibition [14] | growth inhibition (GI) (Staphylococcus aureus [15]) | inhibition [16]
1 | O=C1C[C@H]2O[C@H](CCc3ccccc3)C3=C(C(=O)C=CC3=O)[C@H]2O1 | 5.21 | 5.00 | 0.0388 | 5.45 | 0.0109 | Active | Dose-dependent effect | Active | < 10 | inactive | Non-Toxic | Active | Dose-dependent effect | Dose-dependent effect |  | 
2 | CC(C)=CC[C@@H](O)C1=CC(=O)c2c(O)ccc(O)c2C1=O [SHIKONIN] | 6.52 | 5.30 |  |  |  |  |  |  |  |  |  |  |  |  | Toxic | 
3 | O=C1C[C@H]2O[C@@H](CCc3ccccc3)C3=C(C(=O)C=CC3=O)[C@H]2O1 | 4.71 | 4.30 |  |  |  |  | Dose-dependent effect |  | < 10 |  | Non-Toxic |  | Dose-dependent effect | Dose-dependent effect |  | 
4 | CC(C)=CC[C@H](O)C1=CC(=O)c2c(O)ccc(O)c2C1=O [ALKANNIN] | 6.44 | 5.30 |  |  |  |  |  |  |  |  |  |  |  |  | Toxic | 
5 | CCCNC1=C(C)C(=O)c2c(/C=C/S(=O)(=O)c3ccccc3)cccc2C1=O | < 4.30 |  |  |  |  |  |  |  |  |  |  |  |  |  |  | inactive
